# Assay results taken from ChEMBL document CHEMBL4680166, “Dual-functional conjugates improving cancer immunochemotherapy by inhibiting tubulin polymerization and indoleamine-2,3-dioxygenase” (Eur J Med Chem, 2020).
# Activity calls are given as the source filed them. The calls are words filed in the database; no cut-off is given here.
# Assays:
# [1] = test system: A549; assay: Anticancer activity against human A549 cells assessed as inhibition of cell proliferation measured after 72 hrs by MTT assay; type: functional, cell-based; settings: A549, 72 h
# How it was run: (§1)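 Cells (A549, PC-3, HeLa, HUVEC) grown in DMEM with 10% FBS at 37 °C, 5% CO₂. Seeded at 5 × 10⁴ cells/well and allowed 24 h to attach, then exposed 72 h to a concentration series from DMSO stocks. MTT was added for 4 h and formazan dissolved in DMSO, read at 490 nm. Survival taken relative to untreated control. IC50 by Bliss method, three repeats.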
# [2] = test system: PC-3; assay: Anticancer activity against human PC3 cells assessed as inhibition of cell proliferation measured after 72 hrs by MTT assay; type: functional, cell-based; settings: PC-3, 72 h; how it was run: as §1
# [3] = test system: HUVEC; assay: Cytotoxicity against HUVEC cells assessed as inhibition of cell proliferation measured after 72 hrs by MTT assay; type: cell-based; settings: Homo sapiens; how it was run: as §1
# [4] = test system: HeLa; assay: Anticancer activity against human HeLa cells assessed as inhibition of cell proliferation measured after 72 hrs by MTT assay; type: functional, cell-based; how it was run: as §1
# [5] = test system: HeLa; assay: Induction of apoptosis in human HeLa cells assessed as upregulation of caspase-3 protein expression at 0.5 uM measured after 24 hrs by western blot analysis; type: functional, cell-based
# How it was run: (§2)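 HeLa cells were treated 24 h at 37 °C and lysed in buffer containing PMSF. Protein quantified by BCA, equal amounts separated by SDS-PAGE and transferred to nitrocellulose. Blocked in 5% milk, primary antibodies overnight at 4 °C, peroxidase secondary 2 h at 25 °C. Detection by chemiluminescence, β-actin as loading control.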
# [6] = test system: HeLa; assay: Induction of apoptosis in human HeLa cells assessed as upregulation of Bax protein expression at 0.5 uM measured after 24 hrs by western blot analysis; type: functional, cell-based; how it was run: as §2
# [7] = test system: HeLa; assay: Induction of apoptosis in human HeLa cells assessed as mitochondrial membrane potential dissipation by measuring increase in green fluorescence intensity at 0.5 uM incubated for 24 hrs by JC-1 staining based fluorescence microscopic analysis; type: functional, cell-based
# [8] = test system: HeLa; assay: Induction of apoptosis in human HeLa cells assessed as upregulation of PARP protein expression at 0.5 uM measured after 24 hrs by western blot analysis; type: functional, cell-based; how it was run: as §2
# [9] = test system: HeLa; assay: Induction of apoptosis in human HeLa cells assessed as down regulation of Bcl-2 protein expression at 0.5 uM measured after 24 hrs by western blot analysis; type: functional, cell-based; how it was run: as §2
# [10] = test system: HeLa; assay: Induction of apoptosis in human HeLa cells assessed as early apoptotic cells at 0.5 uM measured after 24 hrs by Annexin-V-FITC and PI staining based flow cytometry (reference value: 2.58%); type: functional
# How it was run: (§3)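 HeLa cells were treated 24 h, washed twice in PBS and resuspended in binding buffer. Stained with annexin V-FITC and PI for 30 min in the dark at room temperature, then analysed by flow cytometry.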
# [11] = test system: HeLa; assay: Inhibition of cell migration in human HeLa cells at 0.5 uM measured after 24 hrs by wound healing assay (reference value: 61%); type: functional
# How it was run: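 Confluent HeLa monolayers were scratched with a pipette tip and washed with ice-cold PBS. Incubated 24 h at 37 °C in DMEM/10% FBS containing compound. Wounds were photographed at 0 and 24 h and migration distance measured manually.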
# [12] = Toxicity in BALB/c nude mouse transfected with human HeLa cells assessed as heart damage at 30 mg/kg/day, iv for 21 days by H&E staining based immunohistochemistry; type: organism-based; settings: in vivo, 504 h, time 21 day
# How it was run: (§4)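 HeLa xenografts were grown s.c. in male BALB/c nude mice, which received i.v. tail-vein doses once daily for 21 days in Tween 80/saline vehicle, with saline controls. After 3 weeks the mice were sacrificed. Organs from one mouse per group were fixed in 4% paraformaldehyde, paraffin-embedded and sectioned. Sections were dewaxed, stained with Harris hematoxylin and eosin-phloxine, and examined microscopically for histopathologic changes.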
# [13] = Toxicity in BALB/c nude mouse transfected with human HeLa cells assessed as body weight changes at 30 mg/kg/day, iv for 21 days; type: organism-based; settings: in vivo, 504 h, time 21 day
# How it was run: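 Five-week-old male BALB/c nude mice (18-22 g) were inoculated s.c. in the right armpit with HeLa cells (1 × 10⁷ cells/0.1 mL/mouse). At a tumour volume of 120-150 mm³, mice were randomised, five per group. Dosing was i.v. via the tail vein once daily for 21 days, in Tween 80/physiological saline; controls got an equal volume of saline. Body weight was recorded every 2 days.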
# [14] = test system: HeLa; assay: Inhibition of IDO1 expression in hIFNgamma-stimulated human HeLa cells at 0.5 uM measured after 24 hrs by western blot assay; type: functional; how it was run: as §2
# [15] = test system: HeLa; assay: Induction of apoptosis in human HeLa cells assessed as late apoptotic cells at 0.5 uM measured after 24 hrs by Annexin-V-FITC and PI staining based flow cytometry (reference value: 0.199%); type: functional; how it was run: as §3
# [16] = test system: HeLa; assay: Induction of cell cycle arrest in human HeLa cells assessed as accumulation at G2/M phase at 0.5 uM measured after 24 hrs by propidium iodide/RNAse staining based flow cytometry (reference value: 10.7%); type: functional
# [17] = test system: HeLa; assay: Induction of cell cycle arrest in human HeLa cells assessed as accumulation at S phase at 0.5 uM measured after 24 hrs by propidium iodide/RNAse staining based flow cytometry (reference value: 27.8%); type: functional
# [18] = test system: HeLa; assay: Induction of apoptosis in human HeLa cells assessed as viable cells at 0.5 uM measured after 24 hrs by Annexin-V-FITC and PI staining based flow cytometry (reference value: 96.3%); type: functional; settings: read-out: Activity; how it was run: as §3
# [19] = test system: HeLa; assay: Induction of intracellular reactive oxygen species generation in human HeLa cells at 0.5 uM measured after 24 hrs by DCFH-DA staining based flow cytometry (reference value: 6.47%); type: functional
# [20] = Toxicity in BALB/c nude mouse transfected with human HeLa cells assessed as spleen damage at 30 mg/kg/day, iv for 21 days by H&E staining based immunohistochemistry; type: organism-based; settings: in vivo, 504 h, time 21 day; how it was run: as §4
# [21] = Toxicity in BALB/c nude mouse transfected with human HeLa cells assessed as liver damage at 30 mg/kg/day, iv for 21 days by H&E staining based immunohistochemistry; type: organism-based; settings: in vivo, 504 h, time 21 day; how it was run: as §4
# [22] = test system: HeLa; assay: Induction of cell cycle arrest in human HeLa cells assessed as accumulation at G1 phase at 0.5 uM measured after 24 hrs by propidium iodide/RNAse staining based flow cytometry (reference value: 61.5%); type: functional
# [23] = test system: HeLa; assay: Induction of apoptosis in human HeLa cells assessed as necrotic cells at 0.5 uM measured after 24 hrs by Annexin-V-FITC and PI staining based flow cytometry (reference value: 0.956%); type: functional; how it was run: as §3
# [24] = test system: HeLa; assay: Antitumor activity against human HeLa cells xenografted in BALB/c mouse assessed as inhibition of tumor volume at 30 mg/kg/day, iv administered for 21 days by caliper analysis; type: functional; settings: 504 h, time 21 day
# How it was run: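 Male BALB/c nude mice, five weeks old, 18-22 g. Inoculated subcutaneously in the right armpit with 1 × 10⁷ HeLa cells/0.1 mL. At 120-150 mm³, randomized to four groups of five. Once-daily tail-vein injection for 21 days in Tween 80/physiological saline; controls received saline. Tumor volume measured every 2 days by caliper, V = AB²/2.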
# [25] = test system: HeLa; assay: Induction of apoptosis in human HeLa cells assessed as cell membrane integrity loss, chromatin condensation and apoptotic body formation by measuring strengthened orange fluorescence intensity at 0.5 uM measured after 24 hrs by AO/EB dual staining based fluorescence microscopy; type: functional
# [26] = Toxicity in BALB/c nude mouse transfected with human HeLa cells assessed as lung damage at 30 mg/kg/day, iv for 21 days by H&E staining based immunohistochemistry; type: organism-based; settings: in vivo, 504 h, time 21 day; how it was run: as §4
# [27] = test system: HeLa; assay: Induction of apoptosis in human HeLa cells assessed as cell membrane integrity loss, chromatin condensation and apoptotic body formation by measuring reduction in green fluorescence intensity at 0.5 uM measured after 24 hrs by AO/EB dual staining based fluorescence microscopy; type: functional
# [28] = Toxicity in BALB/c nude mouse transfected with human HeLa cells assessed as kidney damage at 30 mg/kg/day, iv for 21 days by H&E staining based immunohistochemistry; type: organism-based; settings: in vivo, 504 h, time 21 day; how it was run: as §4
# [29] = test system: HeLa; assay: Induction of apoptosis in human HeLa cells assessed as mitochondrial membrane potential dissipation at 0.5 uM incubated for 24 hrs by JC-1 staining based flow cytometry (reference value: 6.6%); type: functional
# [30] = test system: HeLa; assay: Inhibition of IDO1 expression in hIFNgamma-stimulated human HeLa cells assessed as decrease in kynurenine production at 0.1 uM measured after 48 hrs by reverse-phase HPLC analysis; type: functional
# How it was run: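 HeLa cells were given fresh L-tryptophan-containing medium with hIFN-γ (25 ng/mL) plus compound for 48 h. Collected cells were treated with 20% trichloroacetic acid and centrifuged. Supernatant analysed by reversed-phase HPLC (ODS column, acetonitrile/water, 1.0 mL/min, […]).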
# [31] = Antitumor immunity against IFN-gamma stimulated human HeLa cells co-cultured with PHA-M-stimulated human PBMC cells assessed as induction of CD3+ T cell proliferation at 0.1 uM preincubated for 2 days measured after co-culturing with PBMC for 6 days by flow cytometry (reference value: 6 to 6.2%); type: functional; settings: time 8 day
smiles,measurement,setting,value
COc1ccc(/C=C/C(=O)c2cc(OC)c(OC)c(OC)c2)cc1OC(=O)c1cccc(Cn2cc(CCOC(=O)CCC(=O)n3cc(C4CC(=O)NC4=O)c4cc(F)ccc43)nn2)c1 (stereo not given),IC50,[1],970 nM
same,IC50,[2],1560 nM
same,IC50,[3],7190 nM
same,IC50,[4],490 nM
COc1ccc(/C=C/C(=O)c2cc(OC)c(OC)c(OC)c2)cc1O,IC50,[1],550 nM
same,IC50,[2],640 nM
same,IC50,[3],1240 nM
same,IC50,[4],350 nM
COc1ccc(/C=C\c2cc(OC)c(OC)c(OC)c2)cc1OC(=O)c1cccc(Cn2cc(CCOC(=O)CCC(=O)n3cc(C4CC(=O)NC4=O)c4cc(F)ccc43)nn2)c1 (stereo not given),IC50,[1],950 nM
same,IC50,[2],850 nM
same,IC50,[3],4490 nM
same,IC50,[4],390 nM
COc1ccc(/C=C/C(=O)c2cc(OC)c(OC)c(OC)c2)cc1OC(=O)CCC(=O)n1cc(C2CC(=O)NC2=O)c2cc(F)ccc21 (stereo not given),IC50,[1],1280 nM
same,IC50,[2],1390 nM
same,IC50,[3],4760 nM
same,IC50,[4],370 nM
COc1ccc(/C=C\c2cc(OC)c(OC)c(OC)c2)cc1O [COMBRETASTATIN A4],Activity,[5],Active
same,Activity,[6],Active
same,Activity,[7],Active
same,Activity,[8],Active
same,IC50,[1],470 nM
same,Activity,[9],Active
same,IC50,[2],400 nM
same,Activity,[10],25%
same,inhibition at 0.5 µM,[11],79%
same,Activity,[12],Non-Toxic
same,Activity,[13],Non-Toxic
same,inhibition,[14],inactive
same,Activity,[15],10.3%
same,Activity,[16],66.57%
same,Activity,[17],28.77%
same,viability at 0.5 µM,[18],63.3%
same,Activity,[19],21.8%
same,Activity,[20],Non-Toxic
same,IC50,[3],980 nM
same,Activity,[21],Non-Toxic
same,Activity,[22],4.65%
same,Activity,[23],1.44%
same,IC50,[4],210 nM
same,inhibition in vivo at 30 mg/kg/day,[24],57.6%
same,Activity,[25],Active
same,Activity,[26],Non-Toxic
same,Activity,[27],Active
same,Activity,[28],Non-Toxic
same,Activity,[29],54.2%
COc1ccc(/C=C/C(=O)c2cc(OC)c(OC)c(OC)c2)cc1OC(=O)c1cccc(Cn2cc(CCOC(=O)[C@H](N)Cc3cn(C)c4ccccc34)nn2)c1,IC50,[1],710 nM
same,IC50,[2],620 nM
same,IC50,[3],3730 nM
same,IC50,[4],480 nM
Cn1cc(C[C@@H](N)C(=O)O)c2ccccc21 [INDOXIMOD],inhibition,[30],Active
same,IC50,[1],> 100000 nM
same,IC50,[2],> 100000 nM
same,inhibition,[14],Active
same,IC50,[3],> 100000 nM
same,IC50,[4],> 100000 nM
same,Activity,[31],17.8%
COc1ccc(/C=C\c2cc(OC)c(OC)c(OC)c2)cc1OCCCOC(=O)[C@H](N)Cc1cn(C)c2ccccc12,IC50,[1],530 nM
same,IC50,[2],580 nM
same,inhibition,[14],Active
same,IC50,[3],3110 nM
same,IC50,[4],330 nM
COc1ccc(/C=C\c2cc(OC)c(OC)c(OC)c2)cc1OC(=O)[C@H](N)Cc1cn(C)c2ccccc12,IC50,[1],680 nM
same,IC50,[2],720 nM
same,inhibition,[14],Active
same,IC50,[3],2530 nM
same,IC50,[4],430 nM
COc1ccc(/C=C\c2cc(OC)c(OC)c(OC)c2)cc1OC(=O)CCC(=O)n1cc(C2CC(=O)NC2=O)c2cc(F)ccc21 (stereo not given),IC50,[1],450 nM
same,IC50,[2],620 nM
same,IC50,[3],2270 nM
same,IC50,[4],270 nM
